Screening data as filed in PubChem BioAssay.
bCat KO growth: beta-catenin-lacking colon tumor cell growth suppression | HCT116 beta-catenin knockout viability, CellTiter-Glo, 60 h; active compounds read low | viability, % at 10 µM | 140,000 tested, 1.5% active;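 active = viability at or under a set limit, the compound median less 4 SD, cut at about 6% in these data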;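 also: 0% = Hyamine 1622 control at 20 µM and 100% = untreated cell control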
Dynein cargo inh: dynein cargo transport inhibition; 3617.4 mouse cells, GR-EGFP nuclear translocation imaging; test concentration mostly 20 µM; stimulated with dexamethasone, 1 µM; active compounds read low; z-score, hits read low; 220,000 tested, 0.47% active;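 active = plate z-score of nuclear minus cytoplasmic receptor signal below a set negative limit, without overly bright fluorescence or cell loss, cut at about -3.5 in these data, passing the limit was not always enough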;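 also: z-score of nuclear minus cytoplasmic ring GR-EGFP intensity difference per well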
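Buffer or medium: Induction medium lacking tetracycline, stripped serum | Also added: Dexamethasone agonist, 1.0 µM final, for 30 min | Timing: 48 h induction, 1 h compound, 30 min dex at 37 °C | Detection: Formaldehyde fixation, Hoechst nuclear stain, 10x automated fluorescence imaging | Measure: Nuclear versus cytoplasmic GR-EGFP signal, averaged per well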
PTEN del growth: PTEN-deleted cell growth suppression; HCT116 PTEN-null viability, CellTiter-Glo, 60 h; active compounds read low; viability, % at 10 µM; 140,000 tested, 1.2% active;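 active = viability at or below a set limit, 4 SD under the median of all tested compounds, cut at about 3.7% in these data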;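 also: PTEN knockout HCT116 line with beta catenin targeted HCT116 as companion control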
L major viab: reduces viability of Leishmania major promastigotes; AID 1063; 200,000 tested, 9% active; inhibition, % at 10 µM; resazurin fluorescence viability; in the data active = inhibition above about 50%;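 also: promastigotes grown with compound for 44 hours at 28 °C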
Autophagy HCS: autophagy modulation, high-content screen; MEF GFP-LC3 puncta imaging; test concentration mostly 10 µM; AID 463193; 190,000 tested, 0.98% active; calls only at 10 µM (by protocol);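 active = percentage of spot-positive cells more than 3 SD above its plate mean, without a fluorescence outlier flag or 80% toxicity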;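 also: spot-positive cell cutoff set from DMSO-treated cells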
* marks the source's active call; other numbers are inactive results; i = inactive; · = not tested or not shown; + = active, no number. An excerpt weighted towards active compounds, which were near 9.2% of everything screened.

SMILES	bCat KO growth	Dynein cargo inh	PTEN del growth	L major viab	Autophagy HCS
c1coc(-c2nn3c(-c4ccco4)nnc3s2)c1	99	-0.97	101	0	i
O=C(NCc1ccccn1)C1CCN(C(=O)c2cc3sccc3n2Cc2ccc(F)cc2)CC1	·	-0.27	·	9	i
O=C(Nc1nccs1)c1c(O)c2cccc3c2n(c1=O)CCC3	25	0.51	18	96*	i
CC(C)(C)n1nnnc1C(c1ccncc1)N1CCCCCC1 (stereo not drawn)	64	-0.21	65	-3	i
CCOC(=O)c1ccc(NC(=S)N2CCN(CCN=CC3=C(O)CC(c4ccccc4)CC3=O)CC2)cc1 (stereo not drawn)	·	1.6	·	·	·
CC(C)(C)c1ccccc1OCCOCCNCc1ccccc1	57	0.56	67	96*	i
CCCCc1nc2ccccc2c(N)c1CCC (tested in a mixture with another compound)	46	-0.47	36	95*	i
CN(C)CC/C=C1/c2ccccc2Sc2ccc(Cl)cc21	·	-0.16	·	·	·
CCc1ccc(-c2ccc(SCC(=O)Nc3nnc(C)s3)nn2)cc1	·	-0.62	·	13	i
CNCCCCOc1ccc(C(C)(C)C)cc1Cl	·	0.71	·	98*	i
CCOCCOC(=O)c1ccc(-n2cncn2)nc1	103	-0.65	104	-3	i
CC(C)(C)c1ccc(OCC(=O)NNC(=O)Cc2cccs2)cc1	83	-0.96	94	-6	i
O=C(Nc1ccc(O)cc1)c1cccc(Oc2ccc([N+](=O)[O-])cc2)c1	·	-0.11	·	13	i
CC(C(=O)Nc1ccccc1Sc1ccccc1)N(c1ccccc1)S(C)(=O)=O (stereo not drawn)	85	-0.83	73	99*	i
Cc1c(C(=O)Nc2ccc(F)cc2)oc2ccc(S(=O)(=O)N3CC(C)CC(C)C3)cc12 (stereo not drawn)	2.1*	0.39	9	30	i
COc1ccccc1C(=O)C1CCCN(Cc2ccc(Oc3ncccn3)cc2)C1 (stereo not drawn)	·	-0.089	·	-2	i
Clc1cccc(Nc2nc(-c3cccnc3)cs2)c1	·	-0.53	·	54*	i
Cc1sc(NC(=O)c2ccco2)c(C(c2ccccc2)N2CCC(C)CC2)c1C (stereo not drawn)	·	-1.3	·	37	i
O=c1[nH]ncc(N2CCN(C(c3ccccc3)c3ccccc3)CC2)c1Cl	86	-0.7	82	93*	i
O=C(CN1CCN(c2ccccc2)CC1)Nc1ccc2c(c1)OCCO2	·	0.65	·	-17	i
O=C(CSc1nc2cc3ccccc3cc2[nH]1)Nc1ccc(F)cc1	93	-0.27	83	-6	i
CN(C)C=Nc1c(Br)cc(Br)c2nonc12	94	-3.3	94	-1	+
COc1ccc(OC)c(/C(O)=C/C(=O)C(=O)Nc2ccccc2OC)c1	96	0.19	89	96*	i
COc1ccc(C2(C(=O)N3CCOCC3)CCOCC2)cc1OC	93	1.1	101	-2	i
O=c1oc2ccccc2nc1/C=C(\O)c1ccccc1	·	-0.46	·	·	·
SMILES	bCat KO growth	Dynein cargo inh	PTEN del growth	L major viab	Autophagy HCS
OCC1(Cc2ccc(Cl)cc2)CCN(Cc2ccc(F)c(F)c2)CC1	·	-0.51	·	·	·
O=C(CCc1nc2ccccc2s1)NC1CCOC1=O (stereo not drawn)	·	0.92	·	·	·
O=C(NCc1cccs1)C(=O)NCC(c1ccco1)N1CCN(c2ccccc2)CC1 (stereo not drawn)	·	0.27	·	0	i
O=c1[nH]c2cc([N+](=O)[O-])c([N+](=O)[O-])cc2[nH]c1=O	·	-1	·	4	i
COc1ccc(/C=C2\SC(=O)N(CCNC(=O)CCS(=O)(=O)c3ccc(C)cc3)C2=O)cc1	63	0.16	74	10	i
CSc1ccccc1C(=O)C1CCCN(Cc2cnn(-c3ccccc3)c2)C1 (stereo not drawn)	·	2.5	·	73*	i
CCCCC(CC)CNC(=O)C1CCCN(S(=O)(=O)c2cnc[nH]2)C1 (stereo not drawn)	103	0.35	101	-7	·
CCN(CC)CCCNC(=O)CCC(=O)Nc1ccc2nc(N3CCCCC3)cc(C)c2c1	·	-0.77	·	7	i
CC(C)[C@H](NC(=O)c1ccc(Cl)c([N+](=O)[O-])c1)C(=O)NCc1ccc(F)cc1	90	0.19	81	-2	i
CN(C)CC(CCC(CN(C)C)C(=O)c1ccccc1)C(=O)c1ccccc1 (stereo not drawn)	·	-5*	·	·	·
CCN(CC)S(=O)(=O)c1ccc(N2CCN(c3cccc(OC)c3)CC2)c([N+](=O)[O-])c1	63	-0.58	66	100*	i
COc1cc(NC(=O)COC(=O)/C=C/c2ccccc2Cl)cc(OC)c1	96	-0.2	100	37	i
Cc1nn(C2CCS(=O)(=O)C2)c(Cl)c1/C=C/C(=O)OCC(=O)c1c[nH]c2ccccc12 (stereo not drawn)	67	0.44	64	60*	i
NS(=O)(=O)c1ccc(O)c(NC(=O)c2ccc([N+](=O)[O-])cc2)c1	·	-0.26	·	-5	i
CC(=O)Nc1ccc(S(=O)(=O)N2CCc3c(Cl)cccc3C2)cc1	72	-1.3	77	-4	i
Cc1ccc(C)c2[nH]c(=O)c(CN(Cc3ccc4c(c3)OCO4)Cc3nnnn3Cc3ccco3)cc12	46	-0.9	29	58*	i
CC1=NOC(=O)/C1=C/c1ccc(-c2ccc(Cl)cc2)o1	18	-0.96	16	100*	i
CCCN1CCC(N2CCN(c3cccc(C(F)(F)F)c3)CC2)CC1	72	-0.086	86	100*	i
Cc1ccc(C(=O)c2cnc3ccccc3c2-c2ccccc2)cc1	80	1	92	57*	i
CCOc1ccc(C2NC(=O)C(C#N)=C(S)N2c2ccc(C)cc2)cc1OC (stereo not drawn)	74	0.29	83	1	i
CCOc1ncccc1C(=O)Nc1nc(SC)ns1	·	0.11	·	5	i
CC(C)(C)c1ccc(S(=O)(=O)Nc2ccc(Cc3ccncc3)cc2)cc1	57	-0.37	59	88*	i
COc1cccc(Nc2ncnc3ccccc23)c1	95	-0.84	105	62*	i
CCOc1ccccc1N(CC(=O)NCc1ccccc1)C(=O)CCC(=O)Nc1cc(C)ccn1	·	0.37	·	5	i
CCOc1ccc(-n2c(N)c(-c3nc4ccccc4n3C)c3nc4ccccc4nc32)cc1	54	-0.2	47	9	+
SMILES	bCat KO growth	Dynein cargo inh	PTEN del growth	L major viab	Autophagy HCS
Oc1[nH]c2ccccc2c1N=Nc1ccc(C(F)(F)F)cn1	79	-0.78	78	55*	i
Cn1c(N)c(C(=O)Nc2ccc(-c3ccccc3)cc2)sc1=S	·	1.7	·	·	·
COc1ccc(NC(=O)CSc2nnc(Cn3cnc4ccccc43)o2)cc1	·	-0.28	·	-5	i
Oc1ccc(Cl)cc1C1=Nc2ccccc2N=C(c2ccco2)C1	67	-0.9	69	-1	+
CCC(C)Nc1nc(-c2cccc(OC)c2O)nc2ccccc12 (stereo not drawn)	2.5*	0.079	2.1*	59*	i
CS(=O)(=O)N(CC(=O)N1CCN(Cc2ccc3c(c2)OCO3)CC1)Cc1ccc(Cl)cc1	17	-1.6	47	98*	i
